Activity calls are given as the source filed them. The rule behind the calls is not given here.
What was measured:
MV4-11 [1] = assay: Cytotoxicity against human MV4-11 cells assessed as decrease in cell viability after 48 hrs […]; assay type: functional; settings: MV4-11, 48 h, read-out: LD50 (the source's name)
Method in brief: (§1)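 AML cell lines seeded at 0.5 million cells/mL (counted by Trypan Blue exclusion) and exposed to varying concentrations in triplicate for 48 h. Read-out by flow cytometry after annexin V (FITC or PE) and 7-AAD staining, at least 50 000 events per condition; annexin V/7AAD double-negative cells scored viable. Value reported as LD50.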

MOLM-13 [2] = assay: Effect on total NF-kappaB p65 level in human MOLM13 cells at 5 to 20 uM after 6 hrs by Western blot analysis; assay type: cell-based; settings: molm-13, 6 h
Method in brief: (§2)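 MOLM-13 cells at 0.5 million/mL were treated 6 h and lysed on ice for 30 min in Tris pH 7.5/NaCl/Triton/SDS buffer with phosphatase and protease inhibitors. Lysates were run on 10% SDS-PAGE and blotted to PVDF. Membranes were probed separately for phospho-p65 and total p65 at 4 °C overnight, detected with IRDye secondaries by infrared imaging, with total p65 as loading control.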

Homo sapiens [3] = species: Homo sapiens; assay: Inhibition of NF-kappaB in human MOLM13 cells assessed as MYB gene expression at 10 to 20 uM after 6 hrs by Western blot analysis; assay type: cell-based
TUR [4] = assay: Cytotoxicity against human TUR cells assessed as decrease in cell viability after 48 hrs […]; assay type: functional; settings: read-out: LD50 (the source's name); method in brief: as §1
U-937 [5] = assay: Cytotoxicity against human U937 cells assessed as decrease in cell viability after 48 hrs […]; assay type: functional; settings: U-937, 48 h, read-out: LD50 (the source's name); method in brief: as §1
MOLM-13 [6] = assay: Downregulation of NF-kappaB1A transcription in human MOLM13 cells at 20 uM after 6 hrs by qRT-PCR analysis; assay type: functional, cell-based
Method in brief: (§3)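 MOLM-13 cells at 0.5 million/mL were treated 6 h with 20 μM compound, then total RNA was extracted. One-step TaqMan RT-qPCR was run: RT 48 °C 15 min, then 95 °C 10 min, then 40 cycles of 95 °C 15 s and 60 °C 1 min. Singleplex reactions were in triplicate, with fold change by the 2^-ΔΔCt method.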

Homo sapiens [7] = species: Homo sapiens; assay: Inhibition of NF-kappaB p65 phosphorylation in human MOLM13 cells at 5 to 20 uM after 6 hrs by Western blot analysis; assay type: cell-based; method in brief: as §2
HL-60 [8] = assay: Cytotoxicity against human HL60 cells assessed as decrease in cell viability after 48 hrs […]; assay type: functional; settings: HL-60, 48 h, read-out: LD50 (the source's name); method in brief: as §1
MOLM-13 [9] = assay: Cytotoxicity against human MOLM13 cells assessed as decrease in cell viability after 48 hrs […]; assay type: functional; settings: MOLM-13, 48 h, read-out: LD50 (the source's name); method in brief: as §1
MOLM-13 [10] = assay: Upregulation of HSPA1A in human MOLM13 cells at 20 uM after 6 hrs by qRT-PCR analysis; assay type: functional, cell-based; method in brief: as §3
Homo sapiens [11] = species: Homo sapiens; assay: Inhibition of NF-kappaB DNA binding activity in human MOLM13 cells by ELISA; assay type: cell-based
Method in brief: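 p65 DNA-binding ELISA in MOLM-13 cells, with TNFα as positive control, run in triplicate.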

THP-1 [12] = assay: Cytotoxicity against human THP1 cells assessed as decrease in cell viability after 48 hrs […]; assay type: functional; settings: THP-1, 48 h, read-out: LD50 (the source's name); method in brief: as §1
Homo sapiens [13] = species: Homo sapiens; assay: Inhibition of NF-kappaB in human MOLM13 cells assessed as CDK6 gene expression at 10 to 20 uM after 6 hrs by Western blot analysis; assay type: cell-based
Kasumi 1 [14] = assay: Cytotoxicity against human Kasumi-1 cells assessed as decrease in cell viability after 48 hrs by […]; assay type: functional; settings: Kasumi 1, 48 h, read-out: LD50 (the source's name); method in brief: as §1
KG-1 [15] = assay: Cytotoxicity against human KG1 cells assessed as decrease in cell viability after 48 hrs […]; assay type: functional; settings: KG-1, 48 h, read-out: LD50 (the source's name); method in brief: as §1
MOLM-13 [16] = assay: Upregulation of heme oxygenase 1 in human MOLM13 cells at 20 uM after 6 hrs by qRT-PCR analysis; assay type: functional, cell-based; method in brief: as §3
Leukemia cell = assay: Cytotoxicity against primary leukemia cells isolated from human AML patient assessed as cell death after 48 hrs by […]; assay type: functional; settings: read-out: LD50 (the source's name)
HL-60 [17] = assay: Cytotoxicity against human HL60 cells assessed as decrease in cell viability at 20 uM after 48 hrs by annexin V-FITC/7-AAD staining based flow cytometry relative to control; assay type: functional
Method in brief: (§4)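 AML cell lines kept at 0.5 million cells/mL and treated in triplicate for 48 h. Cells were stained with annexin V (FITC or PE) plus 7-AAD, and at least 50 000 events were recorded per condition by flow cytometry. Annexin V-/7-AAD- cells were scored viable, with viability taken relative to untreated control.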

THP-1 [18] = assay: Cytotoxicity against human THP1 cells assessed as decrease in cell viability at 20 uM after 48 hrs by annexin V-FITC/7-AAD staining based flow cytometry relative to control; assay type: functional; method in brief: as §4
KB = assay: Cytotoxicity against human KB cells assessed as decrease in cell viability after 72 hrs by MTT assay; assay type: functional, cell-based
TUR [19] = assay: Cytotoxicity against human TUR cells assessed as decrease in cell viability at 20 uM after 48 hrs by annexin V-FITC/7-AAD staining based flow cytometry relative to control; assay type: functional; method in brief: as §4
Kasumi 1 [20] = assay: Cytotoxicity against human Kasumi-1 cells assessed as decrease in cell viability at 20 uM after 48 hrs by annexin V-FITC/7-AAD staining based flow cytometry relative to control; assay type: functional; method in brief: as §4
KG-1 [21] = assay: Cytotoxicity against human KG1 cells assessed as decrease in cell viability at 20 uM after 48 hrs by annexin V-FITC/7-AAD staining based flow cytometry relative to control; assay type: functional; method in brief: as §4
PBMC [22] = assay: Cytotoxicity against human peripheral blood mononuclear cells assessed as decrease in cell viability at 20 uM after 48 hrs by annexin V-FITC/7-AAD staining based flow cytometry relative to control
Method in brief: (§5)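 Bone marrow and peripheral blood mononuclear cells from healthy donors were isolated by Ficoll density gradient. They were held 1 h in serum-free medium with rhFLT-3 ligand 50 ng/mL, rhSCF 50 ng/mL, rhIL-3 20 ng/mL and rhIL-6 20 ng/mL before drug. Treatment ran 48 h, and viability was read by annexin V/7-AAD flow cytometry relative to untreated control.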

MV4-11 [23] = assay: Cytotoxicity against human MV4-11 cells assessed as decrease in cell viability at 20 uM after 48 hrs by annexin V-FITC/7-AAD staining based flow cytometry relative to control; assay type: functional; method in brief: as §4
U-937 [24] = assay: Cytotoxicity against human U937 cells assessed as decrease in cell viability at 20 uM after 48 hrs by annexin V-FITC/7-AAD staining based flow cytometry relative to control; assay type: functional; method in brief: as §4
HeLa S3 = assay: Cytotoxicity against human HeLaS3 cells assessed as decrease in cell viability after 72 to 96 hrs by MTT assay; assay type: functional, cell-based
MOLM-13 [25] = assay: Cytotoxicity against human MOLM13 cells assessed as decrease in cell viability at 20 uM after 48 hrs by annexin V-FITC/7-AAD staining based flow cytometry relative to control; assay type: functional; method in brief: as §4
Bone marrow cell [26] = assay: Cytotoxicity against human bone marrow cells assessed as decrease in cell viability at 20 uM after 48 hrs by annexin V-FITC/7-AAD staining based flow cytometry relative to control; method in brief: as §5
MCF7 = assay: Cytotoxicity against human MCF7 cells assessed as decrease in cell viability after 72 to 96 hrs by MTT assay; assay type: functional, cell-based
Bone marrow cell [27] = assay: Cytotoxicity against human bone marrow cells assessed as decrease in cell viability at 50 uM after 48 hrs by annexin V-FITC/7-AAD staining based flow cytometry relative to control; method in brief: as §5
PBMC [28] = assay: Cytotoxicity against human peripheral blood mononuclear cells assessed as decrease in cell viability at 50 uM after 48 hrs by annexin V-FITC/7-AAD staining based flow cytometry relative to control; method in brief: as §5

**Q.** For `C=C1C(=O)O[C@@H]2[C@@H]1CC/C(C)=C/CC[C@]1(C)O[C@H]21`, which CC50 (MV4-11 [1]) is on record?
**A.** The CC50 was 8.6 µM.

**Q.** What about the Activity (MOLM-13 [2]) of the same compound?
**A.** The Activity was “Non-Toxic”.

**Q.** And the inhibition (Homo sapiens [3])?
**A.** The inhibition was “Active”.

**Q.** What about the CC50 (TUR [4]) of the same compound?
**A.** Its CC50 is 7.4 µM.

**Q.** What about the CC50 (U-937 [5]) of the same compound?
**A.** The CC50 was 8.4 µM.

**Q.** What about the Activity (MOLM-13 [6]) of the same compound?
**A.** The Activity was “Active”.

**Q.** And the inhibition (Homo sapiens [7])?
**A.** Its inhibition is “Active”.

**Q.** What about the CC50 (HL-60 [8]) of the same compound?
**A.** Its CC50 is 13.9 µM.

**Q.** And the CC50 (MOLM-13 [9])?
**A.** Its CC50 is 3.4 µM.

**Q.** What about the Activity (MOLM-13 [10]) of the same compound?
**A.** Its Activity is “Active”.

**Q.** What about the inhibition (Homo sapiens [11]) of the same compound?
**A.** Its inhibition is “Active”.

**Q.** And the CC50 (THP-1 [12])?
**A.** The CC50 was over 20 µM.

**Q.** And the inhibition (Homo sapiens [13])?
**A.** Its inhibition is “Active”.

**Q.** What about the CC50 (Kasumi 1 [14]) of the same compound?
**A.** Its CC50 is 3.6 µM.

**Q.** And the CC50 (KG-1 [15])?
**A.** The CC50 was over 20 µM.

**Q.** What about the Activity (MOLM-13 [16]) of the same compound?
**A.** The Activity was “Active”.

**Q.** Which results are given for `C=C1C(=O)O[C@@H]2[C@H]3C(C)=CC(=O)C3=C(C)CC[C@@H]12` [DEHYDROLEUCODIN]?
**A.** CC50 (MV4-11 [1]): 5 µM; Activity (MOLM-13 [2]): Non-Toxic; CC50 (Leukemia cell): 9.4 µM; inhibition (Homo sapiens [3]): Active; Activity (HL-60 [17]): Active; Activity (THP-1 [18]): Active; CC50 (TUR [4]): 12.2 µM; CC50 (U-937 [5]): 18.9 µM; Activity (MOLM-13 [6]): Active; inhibition (Homo sapiens [7]): Active; CC50 (HL-60 [8]): 14.1 µM; CC50 (MOLM-13 [9]): 12.6 µM; IC50 (KB): 5.3 µM; Activity (TUR [19]): Active; Activity (MOLM-13 [10]): Active; Activity (Kasumi 1 [20]): Active; inhibition (Homo sapiens [11]): Active; Activity (KG-1 [21]): Active; CC50 (THP-1 [12]): 16.8 µM; Activity (PBMC [22]): Non-Toxic; inhibition (Homo sapiens [13]): Active; Activity (MV4-11 [23]): Active; Activity (U-937 [24]): Active; IC50 (HeLa S3): 10 µM; CC50 (Kasumi 1 [14]): 12.9 µM; CC50 (KG-1 [15]): 18.7 µM; Activity (MOLM-13 [25]): Active; Activity (Bone marrow cell [26]): Non-Toxic; Activity (MOLM-13 [16]): Active; IC50 (MCF7): 5 µM

**Q.** How did the CC50 (MV4-11 [1]) turn out when `CC1=CC(=O)C2=C(C)CC[C@@H]3[C@H](OC(=O)[C@H]3C)[C@@H]12` [DESACETOXYMATRICARIN] was run?
**A.** The CC50 was over 20 µM.

**Q.** What about the Activity (Bone marrow cell [27]) of the same compound?
**A.** Its Activity is “Non-Toxic”.

**Q.** And the CC50 (TUR [4])?
**A.** The CC50 was over 20 µM.

**Q.** And the CC50 (U-937 [5])?
**A.** Its CC50 is over 20 µM.

**Q.** And the Activity (MOLM-13 [6])?
**A.** The Activity was “Active”.

**Q.** And the CC50 (HL-60 [8])?
**A.** The CC50 was over 20 µM.

**Q.** And the CC50 (MOLM-13 [9])?
**A.** Its CC50 is over 20 µM.

**Q.** And the Activity (MOLM-13 [10])?
**A.** The Activity was “Active”.

**Q.** What about the inhibition (Homo sapiens [11]) of the same compound?
**A.** Its inhibition is “inactive”.

**Q.** What about the CC50 (THP-1 [12]) of the same compound?
**A.** The CC50 was over 20 µM.

**Q.** What about the Activity (PBMC [28]) of the same compound?
**A.** The Activity was “Non-Toxic”.

**Q.** And the CC50 (Kasumi 1 [14])?
**A.** The CC50 was over 20 µM.

**Q.** And the CC50 (KG-1 [15])?
**A.** Its CC50 is over 20 µM.

**Q.** What about the Activity (MOLM-13 [16]) of the same compound?
**A.** Its Activity is “Active”.
